Measurements taken from ChEMBL document CHEMBL1141960, “Synthesis and evaluation of novel 8,6-fused bicyclic peptidomimetic compounds as interleukin-1beta converting enzyme inhibitors” (Bioorg Med Chem Lett, 2005).

Columns and labels:
THP-1 = assay: Inhibitory activity in THP1 whole cell assay measuring IL1-beta production; format: functional, cell-based; settings: Homo sapiens
How it was run: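 Human monocytic THP-1 cells, 2 × 10^6/ml in RPMI 1640, preincubated 15 min with compound added from DMSO solutions (test range 1 nM to 10 μM) or without, then stimulated with LPS 1 μg/ml for 4 h total; cells spun down and IL-1β released into conditioned medium quantified by ELISA.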

Caspase-1 = target: T1, Caspase-1 (Homo sapiens, UniProt P29466); assay: Inhibitory activity against Caspase 1
T1 sequence (P29466 whole entry): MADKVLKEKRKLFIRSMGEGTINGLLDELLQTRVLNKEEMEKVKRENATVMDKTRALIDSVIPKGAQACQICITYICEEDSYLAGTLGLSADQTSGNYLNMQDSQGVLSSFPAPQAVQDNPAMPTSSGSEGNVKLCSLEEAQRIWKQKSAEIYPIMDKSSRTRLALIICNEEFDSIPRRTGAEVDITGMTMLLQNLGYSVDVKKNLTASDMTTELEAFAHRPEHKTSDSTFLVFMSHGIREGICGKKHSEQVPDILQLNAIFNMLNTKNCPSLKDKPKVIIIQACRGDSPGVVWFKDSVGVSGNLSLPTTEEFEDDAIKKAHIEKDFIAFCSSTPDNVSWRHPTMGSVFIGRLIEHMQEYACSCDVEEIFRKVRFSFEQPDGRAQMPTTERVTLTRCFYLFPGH

Caspase-8 = Caspase-8 (Homo sapiens, UniProt Q14790); assay: Inhibitory activity against Caspase 8
Caspase-8, sequence (Q14790 217-374 limits assumed): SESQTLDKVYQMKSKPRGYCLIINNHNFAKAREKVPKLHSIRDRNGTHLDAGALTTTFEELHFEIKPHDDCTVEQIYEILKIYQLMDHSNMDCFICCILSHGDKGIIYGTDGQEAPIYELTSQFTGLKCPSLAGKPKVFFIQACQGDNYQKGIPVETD
Caspase-8, sequence (Q14790 385-479 limits assumed): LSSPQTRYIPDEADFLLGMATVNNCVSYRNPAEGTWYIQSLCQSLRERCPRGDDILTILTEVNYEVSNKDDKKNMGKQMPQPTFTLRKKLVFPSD

Caspase-3 = target: T2, Caspase-3 (Homo sapiens, UniProt P42574); assay: Inhibitory activity against Caspase 3
T2 sequence (P42574 whole entry): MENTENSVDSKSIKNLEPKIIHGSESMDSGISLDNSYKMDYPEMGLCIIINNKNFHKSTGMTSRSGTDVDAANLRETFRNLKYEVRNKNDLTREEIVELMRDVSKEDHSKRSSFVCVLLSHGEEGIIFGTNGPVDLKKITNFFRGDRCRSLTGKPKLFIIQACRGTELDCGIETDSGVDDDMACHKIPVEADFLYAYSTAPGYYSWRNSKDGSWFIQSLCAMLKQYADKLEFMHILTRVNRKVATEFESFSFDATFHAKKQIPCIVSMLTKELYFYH

Row | SMILES | IC50 (THP-1) [nM] | IC50 (Caspase-1) [nM] | IC50 (Caspase-8) [nM] | IC50 (Caspase-3) [nM]
1 | O=C1C[C@H](NC(=O)[C@@H]2COC[C@@H]3CCCC[C@H](NC(=O)c4nccc5ccccc45)C(=O)N32)C(O)O1 (stereo partly specified) | 101 | 1 | 264 | > 10000
2 | O=C1C[C@H](NC(=O)[C@@H]2CN(S(=O)(=O)c3ccccc3)C[C@@H]3CCCC[C@H](NC(=O)c4ccc5ccccc5c4)C(=O)N32)C(O)O1 (stereo partly specified) | 153 | 1 | 50 | > 10000
3 | O=C1C[C@H](NC(=O)[C@@H]2CNC[C@@H]3CCCC[C@H](NC(=O)c4ccc5ccccc5c4)C(=O)N32)C(O)O1 (stereo partly specified) | 75 | 1 | 506 | > 10000
4 | O=C1C[C@H](NC(=O)[C@@H]2CN(C(=O)c3ccccc3)C[C@@H]3CCCC[C@H](NC(=O)c4ccccc4)C(=O)N32)C(O)O1 (stereo partly specified) | 1420 | 7 | 38 | 8070
5 | CS(=O)(=O)N1C[C@@H]2CCCC[C@H](NC(=O)c3ccc4ccccc4c3)C(=O)N2[C@H](C(=O)N[C@H]2CC(=O)OC2O)C1 (stereo partly specified) | 46 | 1 | 283 | > 10000
6 | CS(=O)(=O)N1C[C@@H]2CCCC[C@H](NC(=O)c3nccc4ccccc34)C(=O)N2[C@H](C(=O)N[C@H]2CC(=O)OC2O)C1 (stereo partly specified) | 168 | 1 | 917 | > 10000
7 | O=C1C[C@H](NC(=O)[C@@H]2CN(C(=O)OCc3ccccc3)C[C@@H]3C/C=C\C[C@H](NC(=O)c4ccccc4)C(=O)N32)C(O)O1 (stereo partly specified) | 125 | 1 | 13 | 3260
8 | O=C1C[C@H](NC(=O)[C@@H]2CNC[C@@H]3CCCC[C@H](NC(=O)c4ccccc4)C(=O)N32)C(O)O1 (stereo partly specified) | 245 | 10 | 384 | > 10000
9 | CN1C[C@@H]2CCCC[C@H](NC(=O)c3ccccc3)C(=O)N2[C@H](C(=O)N[C@H]2CC(=O)OC2O)C1 (stereo partly specified) | 1820 | 5 | 247 | > 10000
10 | O=C1C[C@H](NC(=O)[C@@H]2COC[C@@H]3CCCC[C@H](NC(=O)c4ccc5ccccc5c4)C(=O)N32)C(O)O1 (stereo partly specified) | 60 | 1 | 911 | > 10000
11 | O=C1C[C@H](NC(=O)[C@@H]2CN(S(=O)(=O)c3ccccc3)C[C@@H]3CCCC[C@H](NC(=O)c4ccccc4)C(=O)N32)C(O)O1 (stereo partly specified) | 159 | 2 | 106 | > 10000
12 | O=C1C[C@H](NC(=O)[C@@H]2COC[C@@H]3C/C=C\C[C@H](NC(=O)c4nccc5ccccc45)C(=O)N32)C(O)O1 (stereo partly specified) | 182 | 3 | 1590 | > 10000
13 | O=C1C[C@H](NC(=O)[C@@H]2CN(C(=O)OCc3ccccc3)C[C@@H]3C/C=C\C[C@H](NC(=O)c4nccc5ccccc45)C(=O)N32)C(O)O1 (stereo partly specified) | 154 | 1 | 4 | > 10000
14 | O=C1C[C@H](NC(=O)[C@@H]2COC[C@@H]3C/C=C\C[C@H](NC(=O)c4cccc(C(F)(F)F)c4)C(=O)N32)C(O)O1 (stereo partly specified) | 132 | 9 | 4190 | > 10000
15 | O=C1C[C@H](NC(=O)[C@@H]2COC[C@@H]3C/C=C\C[C@H](NC(=O)c4ccc(C(F)(F)F)cc4)C(=O)N32)C(O)O1 (stereo partly specified) | – | 135 | 6450 | > 10000
16 | O=C1C[C@H](NC(=O)[C@@H]2COC[C@@H]3C/C=C\C[C@H](NC(=O)c4cc5ccccc5s4)C(=O)N32)C(O)O1 (stereo partly specified) | 57 | 3 | 1600 | > 10000
17 | O=C1C[C@H](NC(=O)[C@@H]2COC[C@@H]3C/C=C\C[C@H](NC(=O)c4ccc(Cl)cc4)C(=O)N32)C(O)O1 (stereo partly specified) | – | 74 | 3770 | > 10000
18 | O=C1C[C@H](NC(=O)[C@@H]2COC[C@@H]3C/C=C\C[C@H](NC(=O)c4ccc5ccccc5c4)C(=O)N32)C(O)O1 (stereo partly specified) | 62 | 3 | 2590 | > 10000
19 | O=C1C[C@H](NC(=O)[C@@H]2COC[C@@H]3C/C=C\C[C@H](NC(=O)c4ccccc4C(F)(F)F)C(=O)N32)C(O)O1 (stereo partly specified) | – | 50 | 670 | > 10000
20 | O=C1C[C@H](NC(=O)[C@@H]2COC[C@@H]3C/C=C\C[C@H](NC(=O)c4ccccc4)C(=O)N32)C(O)O1 (stereo partly specified) | – | 130 | 7900 | > 10000
21 | O=C1C[C@H](NC(=O)[C@@H]2COC[C@@H]3C/C=C\C[C@H](NC(=O)c4ccccc4Cl)C(=O)N32)C(O)O1 (stereo partly specified) | – | 33 | 448 | > 10000
22 | O=C1C[C@H](NC(=O)[C@@H]2CN(C(=O)OCc3ccccc3)C[C@@H]3C/C=C\C[C@H](NC(=O)c4ccc5ccccc5c4)C(=O)N32)C(O)O1 (stereo partly specified) | 106 | 1 | 5 | 4850
23 | CC(=O)N1C[C@@H]2CCCC[C@H](NC(=O)c3ccccc3)C(=O)N2[C@H](C(=O)N[C@H]2CC(=O)OC2O)C1 (stereo partly specified) | 1260 | 6 | 481 | > 10000
24 | O=C1C[C@H](NC(=O)[C@@H]2CN(C(=O)Nc3ccccc3)C[C@@H]3CCCC[C@H](NC(=O)c4ccccc4)C(=O)N32)C(O)O1 (stereo partly specified) | 1690 | 5 | 601 | > 10000
25 | O=C1C[C@H](NC(=O)[C@@H]2COC[C@@H]3CCCC[C@H](NC(=O)c4cc5ccccc5s4)C(=O)N32)C(O)O1 (stereo partly specified) | 178 | 1 | 429 | > 10000
26 | O=C1C[C@H](NC(=O)[C@@H]2CN(S(=O)(=O)c3ccccc3)C[C@@H]3CCCC[C@H](NC(=O)c4nccc5ccccc45)C(=O)N32)C(O)O1 (stereo partly specified) | 87 | 1 | 160 | > 10000
27 | CS(=O)(=O)N1C[C@@H]2CCCC[C@H](NC(=O)c3ccccc3)C(=O)N2[C@H](C(=O)N[C@H]2CC(=O)OC2O)C1 (stereo partly specified) | 174 | 6 | 384 | > 10000
28 | O=C1C[C@H](NC(=O)[C@@H]2CNC[C@@H]3CCCC[C@H](NC(=O)c4nccc5ccccc45)C(=O)N32)C(O)O1 (stereo partly specified) | 156 | 1 | 595 | > 10000
29 | O=C1C[C@H](NC(=O)[C@@H]2COC[C@@H]3C/C=C\C[C@H](NC(=O)c4cccc(Cl)c4)C(=O)N32)C(O)O1 (stereo partly specified) | 118 | 7 | 1550 | > 10000
